# Published values of several laboratories.
# Each line is one published result; the experiments were not run side by side.
# Target: Dual specificity mitogen-activated protein kinase kinase 2 (MAP2K2, Homo sapiens, UniProt P36507)
SMILES,observed,method,tested at,remaining binding [%]
CC1CCCN1c1nccc(-c2cnn3ncccc23)n1 (stereo not drawn),binding,,1 µM,96
Cc1nccc(COC(=O)N2C[C@@H]3[C@@H](CNC(=O)c4ccc5[nH]nnc5c4)[C@@H]3C2)n1,cell-free assay,competition with immobilised ligand,1 µM,84
COc1ncc2cc3ccccc3nc2c1C#N,cell-free assay,competition with immobilised ligand,5 µM,92
N[C@@H]1CCN(c2nccc(-c3cnn4ncccc34)n2)C1,binding,,1 µM,84
O=C(NCC1CCOCC1)c1n[nH]cc1NC(=O)c1c(F)cccc1F,binding,competition with immobilised ligand,1 µM,100
C[C@@H]1CN(c2ccc3ncc(-c4ccc5[nH]nc(C6CC6)c5c4)n3n2)C[C@H](C)O1,binding,competition with immobilised ligand,0.5 µM,100
O=C(NS(=O)(=O)c1ccc(NCC2CCOCC2)c([N+](=O)[O-])c1)c1ccc(N2CCN(Cc3ccc(C(F)(F)F)cc3-c3ccc(Cl)cc3)CC2)cc1Oc1cnc2[nH]ccc2c1,cell-free assay,competition with immobilised ligand,1 µM,100
CCN1CCN(Cc2ccc(C(=O)Nc3ccc(C)c(Oc4ccc5c(c4)CC(=O)N5)c3)cc2C(F)(F)F)CC1,binding,competition with immobilised ligand,1 µM,100
CN(c1nccc(-c2cnn3ncccc23)n1)C1CC1,binding,,1 µM,100
O=C(c1ccc(Nc2ncc(Cl)c(-c3ccc(Cl)s3)n2)cc1)N1CCC(N2CCCC2)CC1,binding,competition with immobilised ligand,1 µM,15
O=C(O)[C@@H]1[C@@H](Cn2nnc3ccccc3c2=O)CC[C@H]1C(=O)c1ccc(OCCC2CCOCC2)cc1,cell-free assay,competition with immobilised ligand,1 µM,100
N#Cc1ccccc1CSc1nnc2c(n1)[nH]c1ccccc12,binding,competition with immobilised ligand,10 µM,87
C[C@@H](c1ccc(-n2cnc3c(N)ncnc32)cc1)N1CCc2nn(C)c(Cc3ccccc3)c2C1=O,binding,competition with immobilised ligand,0.1 µM,92
c1cncc(-c2cccc(Nc3nccc(NC4CCCCC4)n3)c2)c1,binding,competition with immobilised ligand,10 µM,83
O=C(NCCCN1CCOCC1)c1ccc(Nc2nccc(-c3cc4ccccc4s3)n2)cc1,binding,competition with immobilised ligand,1 µM,79
Cc1cnn2ncc(-c3ccnc(N(C)C)n3)c2c1,binding,,1 µM,100
Cc1noc([C@H]2C[C@@H](c3ccc(C(F)(F)F)cc3)CN(C(=O)N3CCS(=O)(=O)C3)C2)n1,cell-free assay,competition with immobilised ligand,1 µM,90
COc1cnc(Nc2cccc(S(N)(=O)=O)c2)nc1N1CCN(c2ccccc2)CC1,binding,competition with immobilised ligand,1 µM,83
C[C@@]1(Cc2ccc(C#N)cc2)C(=O)N(c2cc(Cl)cc(Cl)c2)c2ncc(C(=O)NC3(c4nc(C5CCC5)no4)CC3)n21,cell-free assay,competition with immobilised ligand,1 µM,99
O=C(c1ccc(Nc2ncc(Cl)c(-c3cc4ccccc4s3)n2)cc1)N1CCC(N2CCCC2)CC1,binding,competition with immobilised ligand,1 µM,27
CN(C)CC#Cc1ccc(OCCCc2sc(N3CCc4cccc(C(=O)Nc5nc6ccccc6s5)c4C3)nc2C(=O)O)c(F)c1,cell-free assay,competition with immobilised ligand,1 µM,100
c1cnn2ncc(-c3ccnc(N4CCC45COC5)n3)c2c1,binding,,1 µM,81
CCOC(=O)c1cc2cc(-c3cc(C(=O)NCc4ccc(C(=O)O)cc4)nn3C)ccc2[nH]1,cell-free assay,competition with immobilised ligand,0.1 µM,83
CN(C)c1nccc(-c2cnc3ncccn23)n1,binding,,1 µM,65
